{
  "source": "paper PMC6981055",
  "about": "(Biochemical pharmacology, 2019)",
  "key": {"CEM tumor xenografts": {"test_system": "CEM tumor xenografts", "experiment": "Growth inhibition of CEM tumor xenografts, DI-87 with thymidine, PK-PD model", "assay_type": "in vivo", "details": "for Tumor growth, single agent: agent given alone", "outline": "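NSG mice (8–12 weeks) carried subcutaneous CEM xenografts (2 × 10^6 cells, PBS/matrigel 50/50). Dosing began at 50 mm3: oral gavage QD or BID for 16–18 days (PEG-200:Transcutol:Labrasol:Tween-80, 5:3:1:1), plus thymidine 2 g/kg i.p. BID in saline. Controls: thymidine alone, compound plus saline, vehicle plus saline. Tumor size tracked (n=5). An Emax indirect-response PD model was linked to population PK tumor concentrations.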"}, "[1]": {"target": "bovine serum albumin (BSA) (Bos taurus, UniProt P02769)", "sequence (P02769 25-607)": "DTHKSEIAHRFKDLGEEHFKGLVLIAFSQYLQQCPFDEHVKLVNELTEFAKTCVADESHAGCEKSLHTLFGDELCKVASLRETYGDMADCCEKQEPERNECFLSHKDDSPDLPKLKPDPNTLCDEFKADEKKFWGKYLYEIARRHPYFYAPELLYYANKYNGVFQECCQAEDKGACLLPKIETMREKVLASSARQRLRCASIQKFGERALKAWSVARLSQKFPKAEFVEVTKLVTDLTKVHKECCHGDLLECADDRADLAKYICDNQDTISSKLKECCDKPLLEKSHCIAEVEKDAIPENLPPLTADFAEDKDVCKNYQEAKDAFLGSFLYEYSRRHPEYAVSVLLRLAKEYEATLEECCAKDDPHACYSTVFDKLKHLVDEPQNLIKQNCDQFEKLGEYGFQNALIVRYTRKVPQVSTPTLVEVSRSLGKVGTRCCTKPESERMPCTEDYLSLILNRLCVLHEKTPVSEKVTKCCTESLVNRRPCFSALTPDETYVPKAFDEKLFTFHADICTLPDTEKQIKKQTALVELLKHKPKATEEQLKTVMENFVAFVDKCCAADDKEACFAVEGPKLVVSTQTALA", "experiment": "Protein binding assessed by IC50 of dCK inhibitor in presence of BSA", "assay_type": "in vitro ADME", "details": "25 and 50 mg/mL BSA", "outline": "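IC50 was compared between the two BSA levels, with duplicate determinations (n=2) reported as mean±SD.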"}, "CEM cells": {"test_system": "CEM cells", "experiment": "Cell proliferation assay: rescue of CEM cells from gemcitabine", "assay_type": "cell-based, human", "details": "CEM cells treated with gemcitabine with and without DI-87", "outline": "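CEM cells plated at 1×10^3 cells/well, exposed to increasing gemcitabine concentrations (up to 10 μM) with or without 1 μM test compound for 72 hr. Viability read by CellTiter-Glo luminescence after 5 min at room temperature.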"}, "dCK": {"target": "dCK (Homo sapiens, UniProt P27707)", "sequence (P27707 whole entry)": "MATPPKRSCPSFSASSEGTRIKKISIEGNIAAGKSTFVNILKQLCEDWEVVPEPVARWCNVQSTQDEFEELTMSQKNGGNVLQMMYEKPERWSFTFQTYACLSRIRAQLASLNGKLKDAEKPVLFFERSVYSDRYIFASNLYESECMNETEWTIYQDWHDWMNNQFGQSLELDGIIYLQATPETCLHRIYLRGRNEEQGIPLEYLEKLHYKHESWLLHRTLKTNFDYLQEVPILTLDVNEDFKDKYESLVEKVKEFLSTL", "experiment": "dCK activity in CEM tumors by [18F]CFA MicroPET/CT, PK-PD model", "assay_type": "in vivo, NSG mice", "outline": "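Male NSG mice bearing subcutaneous CEM tumors (250 mm3) received a single oral dose (5, 10 or 25 mg/kg) in lipid/surfactant vehicle, one time point per mouse (N=4 per time point). Mice were anesthetized and given 740 kBq [18F]CFA i.v. 3 h before imaging. MicroPET/CT acquisition ran 10 min with MAP reconstruction, co-registered CT and manual 3D tumor regions of interest. Modelled tumor concentrations were linked to the effect compartment; linear, Emax and sigmoid Emax fits were compared.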"}, "[2]": {"assay_type": "in vivo, NSG mice", "outline": "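Female NSG mice with subcutaneous CEM xenografts (from 50 mm3) given oral gavage at 10, 25 or 50 mg/kg in PEG-200:Transcutol:Labrasol:Tween-80 (5:3:1:1). One terminal plasma and tumor sample per mouse at 1, 3, 6, 9 and 24 h (n=5 per time point). Methanol extraction with internal standard, LC-MS/MS-MRM. Population model with gut depot, plasma and tumor compartments (ADVAN6, TRANS1), exponential inter-subject error and actual tumor volumes.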"}, "[3]": {"details": "sigmoid Emax indirect response model"}, "[4]": {"details": "oral 10, 25, 50 mg/kg, plasma-tumor population PK model"}, "[5]": {"details": "plasma-tumor population PK model"}},
  "note": "“Also recorded” adds a separate entry of the source.",
  "data": [
    {"molecule": "COc1ccc(-c2nc([C@@H](C)Sc3nc(N)cc(N)n3)c(C)s2)cc1OCCN1CCOCC1", "note": "[DI-87, (R)-2-((1-(2-(4-methoxy-3-(2-morpholinoethoxy)phenyl)-5-methylthiazol-4-yl)ethyl)thio)pyrimidine-4,6-diamine]", "values": [
      {"measurement": "Tumor growth inhibition", "setting": "CEM tumor xenografts; DI-87 25 mg/kg BID oral with thymidine 2 g/kg i.p. BID, 25 mg/kg", "result": "Near complete growth inhibition; also recorded: maximal tumor growth inhibition"},
      {"measurement": "Emax, Growth Inhibition PK-PD Model", "setting": "CEM tumor xenografts; Emax indirect response model, DI-87 with i.p. thymidine", "result": 1.06},
      {"measurement": "EC50", "setting": "CEM tumor xenografts; Mus musculus, ip, read-out: EC50, Growth Inhibition PK-PD Model", "result": 3.63, "unit": "µg/mL"},
      {"measurement": "Tumor growth, single agent", "setting": "CEM tumor xenografts; data not shown", "result": "tumor growth curves similar to the control; also recorded: essentially no ability to inhibit growth"},
      {"measurement": "Tolerability as a single agent", "setting": "CEM tumor xenografts; single agent, higher doses, data not shown", "result": "well tolerated at higher doses"},
      {"measurement": "Protein binding (IC50 in presence of BSA)", "setting": "[1]", "result": "low protein binding; also recorded: retained its potency in the presence of albumin"},
      {"measurement": "Protein binding (IC50 in presence of BSA)", "setting": "[1]; listed as (R)-DI-87", "result": "comparatively lower than its predecessor"},
      {"measurement": "Prevention of gemcitabine cytotoxicity", "setting": "CEM cells", "result": "fully prevented cytotoxicity following gemcitabine treatment"},
      {"measurement": "EC50", "setting": "dCK", "result": 617, "unit": "nM"},
      {"measurement": "Gamma (Hill coefficient), DCK inhibition PK-PD model", "setting": "dCK; [3]", "result": 58.6},
      {"measurement": "Kin, DCK inhibition PK-PD model", "setting": "dCK; [3]", "result": 0.76},
      {"measurement": "Kout, DCK inhibition PK-PD model", "setting": "dCK; [3]", "result": 0.12},
      {"measurement": "Emax, DCK inhibition PK-PD model", "setting": "dCK; sigmoid Emax indirect response model, linked to tumor concentrations", "result": 1.20},
      {"measurement": "dCK inhibition (PET)", "setting": "dCK; single oral dose 5 mg/kg", "result": "minimal dCK inhibition with rapid recovery"},
      {"measurement": "dCK inhibition (PET)", "setting": "dCK; single oral dose 10 mg/kg", "result": "full inhibition with recovery initiating at the 12 hr time point"},
      {"measurement": "Earliest time of full dCK inhibition (PET)", "setting": "dCK; single oral dose 25 mg/kg", "result": 3, "unit": "h"},
      {"measurement": "Time to full recovery of dCK enzyme activity (PET)", "setting": "dCK; single oral dose 25 mg/kg", "result": "≤ 36", "unit": "h"},
      {"measurement": "Half-life (plasma)", "setting": "[2]; 0.693/(CL/V)", "result": 4.2, "unit": "h"},
      {"measurement": "half-life", "setting": "[2]; female, NSG, mouse, plasma, oral, Half-life (plasma), 0.693/(CL/V)", "result": 4, "unit": "h"},
      {"measurement": "KA (absorption constant)", "setting": "[2]; fixed to the estimate from the plasma PK model", "result": "0.66 (FIXED) hr"},
      {"measurement": "Time of peak tumor concentration", "setting": "[2]; oral 10, 25, 50 mg/kg, CEM tumor", "result": "3 to 9", "unit": "h"},
      {"measurement": "CL", "setting": "[2]; [4]", "result": 7.67, "unit": "mL/min/kg"},
      {"measurement": "V (plasma volume of distribution)", "setting": "[2]; [4]", "result": 2.78, "unit": "L/kg"},
      {"measurement": "Q (intercompartmental clearance plasma-tumor)", "setting": "[2]; [5]", "result": 0.075, "unit": "mL/min/kg"},
      {"measurement": "Scalar", "setting": "[2]; [5]", "result": 3.69}
    ]},
    {"molecule": "Cc1cn([C@H]2C[C@H](O)[C@@H](CO)O2)c(=O)[nH]c1=O", "note": "[thymidine, reference compound]", "values": [
      {"measurement": "Tumor growth, single agent", "setting": "CEM tumor xenografts; data not shown", "result": "tumor growth curves similar to the control"}
    ]}
  ]
}
